Vif inh – blocks HIV Vif function; HEK293T cells, Vif self-association by quenched fluorescence, imaging, 24 h; AID 602346; inhibition, % at 7.49 µM; 340,000 tested, 0.35% active; in the data active = inhibition above about 50%, passing the limit was not always enough; inconclusive = no clear call, values can overlap the other calls; inactive = below about 31%
Ecoli rRNA inh – inhibitors of bacterial rRNA selective over humanized ribosomes | E. coli WT GFP vs humanized-ribosome RFP mutants, fluorescence, 24 h; stronger effect = lower value; DMSO median 0, no signal -100 | GFP signal change (wild-type ribosome), % (test concentration not listed) | 350,000 tested, 1.6% active | AID 720706;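 active = significant combined selectivity score with lowered wild-type GFP, culture density cut under 30%, mutant RFP and density less affected; inactive = any of these conditions unmet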
Env fusion inh – blocks HIV Env-driven cell-cell fusion; 360,000 tested, 1.1% active; HeLa-JRFL Env/CEM21 cell fusion, luciferase; inhibition, % at 12.3 µM; AID 651610;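 active = mean replicate inhibition score of at least 50 and every replicate individually at or above 50; inconclusive = only one of the two criteria met; inactive = mean below 50 and not all replicates reaching 50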
S100A4 inh HTS – inhibitors of human S100A4 binding to myosin IIA peptide. AID 652163. S100A4/TAMRA-MyoIIA peptide fluorescence polarization. P26447. 360,000 tested, 0.14% active. inhibition, % at 10.7 µM;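 active = mean inhibition of at least 70% across replicates, with every replicate also reaching that level; inconclusive = mean inhibition reaches 70% but some replicates fall short; inactive = mean inhibition below 70%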
Target sequence (P26447 whole entry, looked up): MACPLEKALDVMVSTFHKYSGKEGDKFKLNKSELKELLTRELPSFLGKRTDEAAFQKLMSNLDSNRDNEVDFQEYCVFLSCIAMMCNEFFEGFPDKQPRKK
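Test system – S100A4 monomer (human) · Compound – single-point compound testing · Schedule – 5 min incubation before reading · Probe or stimulus – TAMRA-labelled myosin IIA heavy-chain peptide probe, 5 nM · Benchmarks – neutral control DMSO, positive control TFP · Medium – Calcium-containing HEPES buffer, pH 7.2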
FN deposit inh – fibronectin deposition inhibition; AH1F fibroblasts, Alexa488-fibronectin deposition fluorescence, overnight; inhibition, % at 12.6 µM; 350,000 tested, 0.086% active; AID 743247;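 active = mean inhibition across replicates of 30% or more, regardless of how many single replicates reach that level; inconclusive = mean under 30% yet at least half of replicates reach 30%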
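Measured by – fluorescence 485/525 nm · System – AH1F fibroblast monolayer, labelled fibronectin deposition · Amount – 10000 cells per well · Buffer or medium – serum-reduced DMEM (2% serum) · Doses – single dose, pinned · Also added – fluorescent fibronectin at 24 nM final · Schedule – 1 h cell attachment, overnight exposure to compound and label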
miR-122 sensor – blocks miR-122 activity in Huh7 sensor cells | Huh7 miR-122 Renilla luciferase sensor, 48 h; neutral wells = 0, positive control = 100 | activation (reporter increase), % at 12.5 µM | 340,000 tested, 0.3% active | AID 602342;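 active = mean replicate activation score at least 90 and every replicate individually at or above 90; inconclusive = only one of the two criteria met; inactive = neither criterion met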;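 also: higher luciferase means less miR-122 activity so hits act as miR-122 inhibitors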
A number is an active result; [ ] = another dose, or the depositor's remark. Sampled rows, rich in hits. Any-hit rate of the full collection: about 2.6%.

For CN(C)/C=N/C1=C(C#N)C(c2ccc(Br)cc2)c2ccc3ccccc3c2O1 (stereo unspecified) the results were Vif inh inactive, Ecoli rRNA inh inactive, Env fusion inh 59.4, S100A4 inh HTS inactive, FN deposit inh inactive and miR-122 sensor inactive.
Screening COc1cc(C)ccc1OCC(=O)OCC(=O)c1[nH]c(C)c(C(C)=O)c1C returned Vif inh inactive, Ecoli rRNA inh inactive, Env fusion inh inactive, S100A4 inh HTS inactive, FN deposit inh inactive and miR-122 sensor inactive.
For Cc1ccc(S(=O)(=O)Nc2cccc3c2O[C@@H](CN(C)S(=O)(=O)c2ccc(F)cc2)[C@@H](C)CN([C@@H](C)CO)C3=O)cc1 the results were Ecoli rRNA inh inactive, Env fusion inh inactive and miR-122 sensor inactive.
`COc1ccc(CNC(=O)C[C@@H]2CC[C@@H](NC(=O)c3ccc4c(c3)OCO4)[C@@H](CO)O2)cc1` gave Ecoli rRNA inh inactive, Env fusion inh inactive, S100A4 inh HTS inactive and FN deposit inh inactive.
COc1ccc(NS(=O)(=O)c2ccc(NC(=S)NC(=O)C(C)C)cc2)cc1 was read as Vif inh inactive and miR-122 sensor inconclusive.
`COc1ccc(C(=O)O)cc1S(=O)(=O)Nc1cc(C(F)(F)F)ccc1N1CCCCC1` gave Vif inh inactive, Ecoli rRNA inh -25.0, Env fusion inh inactive, S100A4 inh HTS inactive, FN deposit inh inactive and miR-122 sensor inactive.
For Cc1ccc(S(=O)(=O)NC(=NCc2ccccc2)c2ccc(F)cc2)cc1 the results were Vif inh inactive, Ecoli rRNA inh inactive, Env fusion inh inactive, S100A4 inh HTS inactive and miR-122 sensor 116.5.
OC(c1ccccc1)(c1ccccc1)C1CCN(CCCOc2ccc(-c3ccc(F)cc3F)cc2)CC1 was read as Ecoli rRNA inh inactive, Env fusion inh 63.0, S100A4 inh HTS inactive and FN deposit inh inactive.
`C=CCC1(O)C(=O)N2C(=C1C(=O)OCC)c1ccc3ccccc3c1CC2(C)C` (stereo unspecified) gave Vif inh inactive, Env fusion inh inactive, FN deposit inh inactive and miR-122 sensor inactive.
`O=C(Nc1ccccc1)N1C[C@H]2[C@@H](c3ccccc31)[C@H](CO)N2C(=O)c1ccccn1` gave Ecoli rRNA inh inactive, S100A4 inh HTS inactive and miR-122 sensor inactive.
CC(=O)Nc1ccc2c(c1)C(=O)N(C)[C@H]1CC[C@H](CC(=O)NCc3ccc4c(c3)OCO4)O[C@H]1CO2 was read as Ecoli rRNA inh inactive, Env fusion inh inactive, FN deposit inh inactive and miR-122 sensor inactive.
For COc1cccc(-c2ccc3c(c2)[C@H]2[C@H](CCN2C(=O)c2ccccc2F)[C@@H](CO)N3C)c1 the results were Ecoli rRNA inh inactive, FN deposit inh inactive and miR-122 sensor inactive.
Screening CCN(CC)C(=O)CC(c1ccc(N(C)C)cc1)c1c(OC)cc(OC)c2c(-c3ccccc3)cc(=O)oc12 (stereo unspecified) returned Vif inh inactive, Ecoli rRNA inh inactive, Env fusion inh inactive, S100A4 inh HTS inactive, FN deposit inh inactive and miR-122 sensor 99.
`C#CC[N+](C)(C)CC#Cc1ccccc1` gave Vif inh inactive, Ecoli rRNA inh inactive, Env fusion inh inactive, S100A4 inh HTS inactive and FN deposit inh inactive.
`Cc1c(C(=O)C(C)C)n(C)c2ccccc12` gave Vif inh 59 and miR-122 sensor inactive.
Screening CN1[C@H](C(=O)NC2CCCC2)[C@@H](CO)[C@@H]2Cn3c(ccc(-c4cccc(F)c4)c3=O)[C@@H]21 returned Ecoli rRNA inh inactive and S100A4 inh HTS inactive.
COc1ccccc1Oc1ccc(S(=O)(=O)NCc2ccccn2)cc1 was read as Vif inh inactive and Env fusion inh 76.
Screening O=C(C1=C(c2ccccc2)C(=O)c2ccccc2C1=O)c1ccccc1 returned Vif inh inactive, Ecoli rRNA inh inactive, Env fusion inh 155, S100A4 inh HTS inactive and FN deposit inh inactive.
`COc1cc(C2c3cc4c(cc3C(O)C3COCC23)OCO4)cc(OC)c1OC` (stereo unspecified) gave Vif inh inactive, Ecoli rRNA inh inactive, Env fusion inh inactive, S100A4 inh HTS inactive, FN deposit inh inactive and miR-122 sensor inactive.
NCCc1c(-c2ccccc2)n(-c2ccccc2)c2ccccc12 was read as Vif inh inactive, Ecoli rRNA inh inactive, Env fusion inh inactive, S100A4 inh HTS inactive, FN deposit inh 44 and miR-122 sensor inactive.
For Cc1nc(SCc2nc3cc(Cl)c(F)cc3[nH]2)c2oc3ccccc3c2n1 the results were Vif inh inactive, Ecoli rRNA inh inactive, Env fusion inh 65.6, S100A4 inh HTS inactive and miR-122 sensor inactive.
COc1ccc(CCC(=O)NCCc2ccc(Cl)cc2)cc1 was read as Vif inh inactive, Ecoli rRNA inh inactive, Env fusion inh inactive, S100A4 inh HTS inactive, FN deposit inh inactive and miR-122 sensor inactive.
C[C@H]1CN([C@@H](C)CO)C(=O)Cc2cc(NS(=O)(=O)c3ccccc3)ccc2O[C@@H]1CN(C)C was read as Ecoli rRNA inh inactive, S100A4 inh HTS inactive and miR-122 sensor inactive.
Cc1ncsc1CCOC(=O)C12CC3CC(CC(C3)C1)C2 was read as Vif inh inactive, Env fusion inh inactive and FN deposit inh inactive.
For C[C@H](CO)N1C[C@H](C)[C@H](CN(C)C(=O)c2ccccc2)OCCCC[C@H](C)Oc2ccc(NC(=O)Nc3cccc4ccccc34)cc2C1=O the results were Ecoli rRNA inh inactive, Env fusion inh inactive, S100A4 inh HTS inactive and miR-122 sensor inactive.
For C[C@H](O)C#Cc1cnc2c(c1)C(=O)N([C@H](C)CO)C[C@H](C)[C@H](CN(C)C(=O)c1ccccc1)O2 the results were Ecoli rRNA inh inactive, Env fusion inh inactive, S100A4 inh HTS inactive, FN deposit inh inactive and miR-122 sensor inactive.
Cc1cc(Br)ccc1NC(=O)c1ccco1 was read as Vif inh inactive, Ecoli rRNA inh -22.3, Env fusion inh inactive, S100A4 inh HTS inactive, FN deposit inh inactive and miR-122 sensor inactive.
Screening CN(C)CCNC(=S)Nc1ccccc1Cl returned Vif inh 65, Ecoli rRNA inh inactive, S100A4 inh HTS inactive, FN deposit inh inactive and miR-122 sensor inactive.
Screening Cc1cc(C)c(S(=O)(=O)NCCc2ccncc2)c(C)c1 returned Vif inh inactive, Ecoli rRNA inh inactive, Env fusion inh inactive, S100A4 inh HTS inactive, FN deposit inh inactive and miR-122 sensor inactive.
`C[C@H]1CN([C@@H](C)CO)C(=O)c2c(c3ccccc3n2C)-c2ccccc2CO[C@H]1CN(C)C(=O)Cc1ccccc1` gave Ecoli rRNA inh inactive, Env fusion inh 57[16.7 µM], S100A4 inh HTS inactive and FN deposit inh inactive.

Assay outcomes as filed in PubChem BioAssay.
